The values that follow come from ChEMBL document CHEMBL3232996, “Synthesis and biological evaluation of novel (123)I-labeled 4-(4-iodophenyl)butanoyl-L-prolyl-(2S)-pyrrolidines for imaging prolyl oligopeptidase in vivo” (Eur J Med Chem, 2014).

What all share (assay type): ADME, organism-based
Holding throughout (settings): in vivo

Data set [1] in a line: Plasma protein binding in iv dosed C57Bl/6JRccHsd mouse measured at 160 mins. A digest of the protocol:
(§1)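 Male mice given 3.6 MBq tracer i.v. via lateral tail vein; blocking groups got POP inhibitor i.p. (50 µmol/kg, 10 mL/kg, 1% DMSO in 0.9% NaCl) 10 min before. Heparinized cardiac blood on ice, gamma-counted, spun 5 min at 2000 g; plasma counted, precipitated with 1.5 volumes acetonitrile, respun; cell-bound, protein-bound and free fractions expressed as % of blood activity; n = 3.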

The nature of data set [2]: Plasma protein binding in iv dosed C57Bl/6JRccHsd mouse measured at 160 mins post dose pretreated with 50 umol/kg, ip prolyl oligopeptidase inhibitor KYP-2047 10 mins before compound dosing by SPECT analysis. The essentials: as §1
The next data set has as its system Kidney. In words: Biodistribution in C57Bl/6JRccHsd mouse kidney at 2.86 +/- 1.26 MBq, iv measured at 80 mins by SPECT analysis. A digest of the protocol: (§2)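 Organs excised at 5, 20, 40, 80 or 160 min and radioactivity gamma-counted as %ID/g (brain also as %ID). Blocking groups received KYP-2047 (50 µmol/kg, 10 mL/kg, 1% DMSO in 0.9% NaCl) i.p. 10 min before tracer. Mean ± SD, n = 2–4 per time point. Blocking compared by two-tailed Student's t test.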

The next data set concerns Spleen. The data set is described as follows: Biodistribution in C57Bl/6JRccHsd mouse spleen at 2.86 +/- 1.26 MBq, iv measured at 80 mins by SPECT analysis. A digest of the protocol:
as §2

The test system of data set [3] is Mus musculus. In words: Biodistribution in C57Bl/6JRccHsd mouse salivary gland at 2.86 +/- 1.26 MBq, iv measured at 80 mins by SPECT analysis. The essentials: as §2
Data set [4] relates to Mus musculus. The data set is described as follows: Biodistribution in C57Bl/6JRccHsd mouse testis at 2.86 +/- 1.26 MBq, iv measured at 80 mins post dose pretreated with 50 umol/kg, ip prolyl oligopeptidase inhibitor KYP-2047 10 mins before compound dosing by SPECT analysis. The essentials: as §2
For data set [5], the system named is Mus musculus. The data set is described as follows: Biodistribution in C57Bl/6JRccHsd mouse tongue at 2.86 +/- 1.26 MBq, iv measured at 80 mins post dose pretreated with 50 umol/kg, ip prolyl oligopeptidase inhibitor KYP-2047 10 mins before compound dosing by SPECT analysis. A digest of the protocol: as §2
A further data set relates to Blood. The data set is described as follows: Biodistribution in C57Bl/6JRccHsd mouse blood at 2.86 +/- 1.26 MBq, iv measured at 40 mins by SPECT analysis. The essentials: as §2

`N#C[C@@H]1CCCN1C(=O)[C@@H]1CCCN1C(=O)CCCc1ccc([123I])cc1`: the PPB was determined as 1% in data set [1] and 0% in data set [2]. In addition, the Drug uptake with Kidney is 10.02 % ID/g; in the data set on Spleen, 10.56 % ID/g; in the data set on Mus musculus [3], 7.77 % ID/g; in the data set with Mus musculus [4], 0.57 % ID/g; in the data set with Mus musculus [5], 1.44 % ID/g; with Blood, 7.6 % ID/g.
